Assays:
[1] = Cytotoxicity against human Hepatoma cells; type: cell-based
Hepatitis C virus = test: Antiviral activity against HCV infected in human hepatoma cells assessed as inhibition of viral replication; type: functional, organism-based, Hepacivirus hominis
[2] = Mean residence time in Sprague-Dawley rat liver at 10 mg/kg, sc; type: ADME, organism-based; design: dose 10 mg/kg, route subcutaneous
Method in brief: (§1)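 Male Sprague–Dawley rats got a single subcutaneous dose of 10 mg/kg (n = 2) in 10% PEG300–10% HPCD in water. Plasma and liver concentrations were measured over time after dosing. Footnotes mark concentrations taken at 0.5 h and at 2 h postdosing. One compound was given as its tri-sodium salt.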

[3] = Half life in Sprague-Dawley rat liver at 10 mg/kg, sc; type: ADME, organism-based; design: dose 10 mg/kg, route subcutaneous; method in brief: as §1
[4] = Mean residence time in Sprague-Dawley rat plasma at 10 mg/kg, sc; type: ADME, organism-based; design: dose 10 mg/kg, route subcutaneous; method in brief: as §1
[5] = AUC in Sprague-Dawley rat liver at 10 mg/kg, sc; type: ADME, organism-based; design: dose 10 mg/kg, route subcutaneous; method in brief: as §1
[6] = Half life in Sprague-Dawley rat plasma at 10 mg/kg, sc; type: ADME, organism-based; design: dose 10 mg/kg, route subcutaneous; method in brief: as §1
[7] = AUC in Sprague-Dawley rat plasma at 10 mg/kg, sc; type: ADME, organism-based; design: dose 10 mg/kg, route subcutaneous; method in brief: as §1
[8] = Cmax in Sprague-Dawley rat plasma at 10 mg/kg, sc at 0.5 hrs; type: ADME, organism-based; design: dose 10 mg/kg, route subcutaneous; method in brief: as §1
[9] = Cmax in Sprague-Dawley rat liver at 10 mg/kg, sc at 2 hrs; type: ADME, organism-based; design: dose 10 mg/kg, route subcutaneous; method in brief: as §1

Row | SMILES | IC50 (Hepatitis C virus) [nM] | CC50 [1] [µM] | also measured
1 | CCCCCCCC(=O)CCCCCC/C=C/[C@H](C(=O)N[C@@H](Cc1ccc(OCC=C(C)C)cc1)C(=O)O)[C@@](O)(CC(=O)O)C(=O)O | – | > 5 | –
2 | CC(C)CCOc1ccc(C[C@H](NC(=O)[C@@H](/C=C/CCCCCCC(=O)Cc2ccccn2)[C@@](O)(CC(=O)O)C(=O)O)C(=O)O)cc1 | > 1000 | > 1 | –
3 | CCCCCCCC(=O)CCCCCC/C=C/[C@H](C(=O)N[C@@H](CC1CCCCC1)C(=O)O)[C@@](O)(CC(=O)O)C(=O)O | > 5000 | > 5 | –
4 | CCCCCCCC(=O)CCCCCC/C=C/[C@H](C(=O)N[C@@H](Cc1cccs1)C(=O)O)[C@@](O)(CC(=O)O)C(=O)O | 490 | > 1 | –
5 | CCCCCCCC(=O)CCCCCC/C=C/[C@H](C(=O)N[C@@H](Cc1cccc2ccccc12)C(=O)O)[C@@](O)(CC(=O)O)C(=O)O | > 1000 | > 1 | –
6 | CCCCCCCC(=O)CCCCCC/C=C/[C@H](C(=O)N[C@@H](Cc1ccc(-c2cccc(OC)c2)cc1)C(=O)[O-])[C@@](O)(CC(=O)[O-])C(=O)[O-].[Na+].[Na+].[Na+] | – | – | MRT [2]: 16.1 h; half-life [3]: 1280 min; MRT [4]: 12.9 h; AUC [5]: 82900 ng·h/mL; half-life [6]: 888 min; AUC [7]: 2590 ng·h/mL; Cmax [8]: 351 ng/mL; Cmax [9]: 5920 ng/mL
7 | CCCCCCCC(=O)CCCCCC/C=C/[C@H](C(=O)N[C@@H](Cc1ccccc1)C(=O)O)[C@@](O)(CC(=O)O)C(=O)O | 17 | 13.9 | –
8 | CCCCCCCC(=O)CCCCCC/C=C/[C@H](C(=O)N[C@@H](Cc1ccc(OCCCC(C)C)cc1)C(=O)O)[C@@](O)(CC(=O)O)C(=O)O | 12 | > 1 | –
9 | CCCCCCCC(=O)CCCCCC/C=C/[C@H](C(=O)N[C@H](Cc1ccc(OCCC(C)C)cc1)C(=O)O)[C@@](O)(CC(=O)O)C(=O)O | > 5000 | > 5 | –
10 | CC#CCOc1ccc(C[C@H](NC(=O)[C@@H](/C=C/CCCCCCC(=O)CCCCCCC)[C@@](O)(CC(=O)[O-])C(=O)[O-])C(=O)[O-])cc1.[Na+].[Na+].[Na+] | – | – | MRT [2]: 7.3 h; half-life [3]: 285 min; MRT [4]: 5.48 h; AUC [5]: 49600 ng·h/mL; half-life [6]: 239 min; AUC [7]: 3050 ng·h/mL; Cmax [8]: 604 ng/mL; Cmax [9]: 7100 ng/mL
11 | CCCCCCCCCCCCCC/C=C/[C@H](C(=O)NC(Cc1ccc(OCC=C(C)C)cc1)C(=O)O)[C@@](O)(CC(=O)O)C(=O)O (some centres undefined) | 155 | > 50 | –
12 | CCCCCCC(=O)CCCCCC/C=C/[C@H](C(=O)N[C@@H](Cc1ccc(OCCC(C)C)cc1)C(=O)O)[C@@](O)(CC(=O)O)C(=O)O | 19 | > 1 | –
13 | CCCCCCCC(O)CCCCCC/C=C/[C@H](C(=O)N[C@@H](Cc1ccc(OCCC(C)C)cc1)C(=O)O)[C@@](O)(CC(=O)O)C(=O)O (mixture of isomers) | 25 | > 1 | –
14 | CC(C)CCOc1ccc(C[C@H](NC(=O)[C@@H](/C=C/CCCCCCC(=O)CCC2CCCCC2)[C@@](O)(CC(=O)O)C(=O)O)C(=O)O)cc1 | 32 | > 1 | –
15 | CCCCCCCC(=O)CCCCCC/C=C/[C@H](C(=O)N[C@@H](Cc1ccc2ccccc2c1)C(=O)O)[C@@](O)(CC(=O)O)C(=O)O | 14 | > 5 | –
16 | CC(C)CCOc1ccc(C[C@H](NC(=O)[C@@H](/C=C/CCCCCCC(=O)CCc2ccccc2)[C@@](O)(CC(=O)O)C(=O)O)C(=O)O)cc1 | 290 | > 1 | –
17 | CCCCCCCC(=O)CCCCCC/C=C/[C@H](C(=O)N[C@@H](Cc1ccc(-c2cccnc2)cc1)C(=O)O)[C@@](O)(CC(=O)O)C(=O)O | 10 | > 1 | –
18 | CCCC(=O)CCCCCC/C=C/[C@H](C(=O)N[C@@H](Cc1ccc(OCCC(C)C)cc1)C(=O)O)[C@@](O)(CC(=O)O)C(=O)O | 800 | > 5 | –
19 | CCCCCCCC(=O)CCCCCC/C=C/[C@H](C(=O)N[C@@H](Cc1ccc(OCCCN)cc1)C(=O)O)[C@@](O)(CC(=O)O)C(=O)O | 38 | > 1 | –
20 | CCCCCCCC(=O)CCCCCC/C=C/[C@H](C(=O)N[C@@H](Cc1ccc(OCc2ccccc2)cc1)C(=O)[O-])[C@@](O)(CC(=O)[O-])C(=O)[O-].[Na+].[Na+].[Na+] | – | – | MRT [2]: 17 h; half-life [3]: 1640 min; MRT [4]: 13.6 h; AUC [5]: 100000 ng·h/mL; half-life [6]: 589 min; AUC [7]: 2690 ng·h/mL; Cmax [8]: 209 ng/mL; Cmax [9]: 6590 ng/mL
21 | CCCCCCCC(=O)CCCCCCCC[C@H](C(=O)N[C@@H](Cc1ccc(OCCC(C)C)cc1)C(=O)O)[C@@](O)(CC(=O)O)C(=O)O | 150 | > 5 | –
22 | CCCCCCCC(=O)CCCCCC/C=C/[C@H](C(=O)NCCc1ccc(OCCC(C)C)cc1)[C@@](O)(CC(=O)O)C(=O)O | 1000 | > 5 | –

More lines, main results first:

Row | IC50 (Hepatitis C virus) [nM] | SMILES | CC50 [1] [µM] | also measured
23 | 6.4 | CCCCCCCC(=O)CCCCCC/C=C/[C@H](C(=O)N[C@@H](Cc1ccc(OC)cc1)C(=O)O)[C@@](O)(CC(=O)O)C(=O)O | > 5 | –
24 | 1.9 | CCCCCCCC(=O)CCCCCC/C=C/[C@H](C(=O)N[C@@H](Cc1ccc(Oc2ccccc2)cc1)C(=O)O)[C@@](O)(CC(=O)O)C(=O)O | > 5 | –
25 | 5.1 | CCCCCCCCCC(=O)CCCC/C=C/[C@H](C(=O)N[C@@H](Cc1ccc(OCCC(C)C)cc1)C(=O)O)[C@@](O)(CC(=O)O)C(=O)O | > 1 | –
26 | 6.1 | C=CCCCCCC(=O)CCCCCC/C=C/[C@H](C(=O)N[C@@H](Cc1ccc(OCCC(C)C)cc1)C(=O)O)[C@@](O)(CC(=O)O)C(=O)O | > 1 | –
27 | 1.6 | CCCCCCCC(=O)CCCCCC/C=C/[C@H](C(=O)N[C@@H](Cc1ccc(-c2ccccc2)cc1)C(=O)O)[C@@](O)(CC(=O)O)C(=O)O | > 5 | –
28 | 2.6 | CCCCCCCC(=O)CCCCCC/C=C/[C@H](C(=O)N[C@@H](Cc1ccc(-c2cccc(OC)c2)cc1)C(=O)O)[C@@](O)(CC(=O)O)C(=O)O | > 1 | –
29 | 1.2 | CCCCCCCC(=O)CCCCCC/C=C/[C@H](C(=O)N[C@@H](Cc1ccc(OCCCC)cc1)C(=O)O)[C@@](O)(CC(=O)O)C(=O)O | > 5 | –
30 | 6.9 | CCCCCCCCC(=O)CCCCCC/C=C/[C@H](C(=O)N[C@@H](Cc1ccc(OCCC(C)C)cc1)C(=O)O)[C@@](O)(CC(=O)O)C(=O)O | > 50 | –
31 | 2.6 | CCCCCCCC(=O)CCCCCC/C=C/[C@H](C(=O)N[C@@H](Cc1ccc(OCCC)cc1)C(=O)O)[C@@](O)(CC(=O)O)C(=O)O | > 5 | –
32 | 1.2 | CC#CCOc1ccc(C[C@H](NC(=O)[C@@H](/C=C/CCCCCCC(=O)CCCCCCC)[C@@](O)(CC(=O)O)C(=O)O)C(=O)O)cc1 | > 5 | –
33 | 1.4 | CCCCCCCC(=O)CCCCCC/C=C/[C@H](C(=O)N[C@@H](Cc1ccc(OCCC(C)C)cc1)C(=O)O)[C@@](O)(CC(=O)O)C(=O)O | > 5 | –
34 | 5.7 | CC(C)CCCCC(=O)CCCCCC/C=C/[C@H](C(=O)N[C@@H](Cc1ccc(OCCC(C)C)cc1)C(=O)O)[C@@](O)(CC(=O)O)C(=O)O | > 1 | –
35 | 0.32 | CCCCCCCC(=O)CCCCCC/C=C/[C@H](C(=O)N[C@@H](Cc1ccc(OCc2ccccc2)cc1)C(=O)O)[C@@](O)(CC(=O)O)C(=O)O | > 5 | –
36 | 1.4 | CCCCCC(=O)CCCCCCCC/C=C/[C@H](C(=O)N[C@@H](Cc1ccc(OCCC(C)C)cc1)C(=O)O)[C@@](O)(CC(=O)O)C(=O)O | > 1 | –
